Consider 22 molecules from ChEMBL document CHEMBL5247675, “Antimicrobial Peptides Incorporating Halogenated Marine-Derived Amino Acid Substituents” (ACS Med Chem Lett, 2023).

Non-standard residues stand in square brackets, D forms with d. Residues, ends and D or L forms follow the SMILES beside them. *: point of attachment. Bip = N[C@@H](Cc1ccc(-c2ccccc2)cc1)C(=O)O; Lys(Me3) = C[N+](C)(C)CCCC[C@H](N)C(=O)O; NHPhenethyl = c1ccc(CCN*)cc1

In series [1] the test system is Escherichia coli. Nature of the series: Antimicrobial activity against Escherichia coli ATCC 25922 assessed as reduction in microbial growth incubated for 18 hrs by CLSI protocol based two fold serial dilution method. The format is functional.
For series [2], the system named is Staphylococcus aureus. Nature of the series: Antimicrobial activity against Staphylococcus aureus ATCC 29213 assessed as reduction in microbial growth incubated for 18 hrs by CLSI protocol based two fold serial dilution method. The format is functional.
The subject of series [3] is Candida albicans. Description: Antimicrobial activity against Candida albicans SC5314 assessed as reduction in microbial growth incubated for 48 hrs by CLSI protocol based broth microdilution method. The format is functional.
For series [4], the system named is Cyberlindnera jadinii. Description: Antimicrobial activity against clinical isolate Candida utilis SVB-Y1 assessed as reduction in microbial growth incubated for 48 hrs by CLSI protocol based broth microdilution method. The format is functional. To be noted: Williopsis jadinii. In short, it runs like this:
(§1)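 Clinical isolates of the fungi were subcultured from Auckland City Hospital. MICs were determined following Clinical and Laboratory Standards Institute recommended protocols.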
Background: In broth dilution the organism is exposed to a series of concentrations in liquid medium.

For series [5], the system named is Aspergillus fumigatus. Description: Antimicrobial activity against clinical isolate Aspergillus fumigatus SVB-F136 assessed as reduction in microbial growth incubated for 48 hrs by CLSI protocol based broth microdilution method. The format is functional. Put shortly:
as §1

Series [6] is described as follows: Hemolytic activity in human RBC assessed as hemolysis rate at 100 uM incubated for 45 mins by spectrophotometric assay relative to control. The format is toxicity, cell-based, Erythrocyte. The conditions noted are these: human red blood cells, read-out: Activity. Put shortly: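 Isolated, washed human erythrocytes were exposed to each compound at a single concentration of 100 μM. Percent hemolysis was recorded as a relative measure between compounds.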

Series [7] can be described thus: Cytotoxicity against human HeLa cells assessed as reduction in cell viability incubated for 24 hrs by PrestoBlue assay. The format is toxicity, cell-based. In short, it runs like this:
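HeLa (human epithelial) cells were exposed to serial peptide dilutions from 1.4 to 87.5 μM for 24 h at 37 °C. Viability was read by PrestoBlue, and IC50 was taken from dose–response curves. There were two independent experiments, each in triplicate, reported as mean ± SD.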

A short description of series [8]: Hemolytic activity in human RBC assessed as hemolysis rate incubated for 45 mins by spectrophotometric assay. The format is toxicity, cell-based, Erythrocyte. To be noted: human red blood cells.

As usually defined, the MIC is the lowest concentration found to suppress growth. Regarding `COc1c(Br)cc(C[C@H](NC(=O)CCCCC[N+](C)(C)C)C(=O)N[C@@H](CCCNC(=N)N)C(=O)NCCc2ccccc2)cc1Br`, the MIC in series [1], in series [2], in series [3], in series [4] and in series [5] was above 64 µM in each case.
In the case of `COc1c(Br)cc(CCNC(=O)[C@H](CCCCN)NC(=O)[C@H](Cc2cc(Br)c(OC)c(Br)c2)NC(=O)[C@@H](N)CCCCN)cc1Br`, the minimal inhibitory concentration (MIC) in series [1] was above 64 µM; in series [2], 64 µM; in series [3], above 64 µM; in series [4] it was 32 µM; in series [5], above 64 µM.
On to `N=C(N)NCCC[C@H](NC(=O)[C@H](Cc1ccccc1)NC(=O)[C@@H](N)CCCNC(=N)N)C(=O)NCCc1ccccc1` (H-Arg-Phe-Arg-NHPhenethyl), for which the MIC in series [1], in series [2], in series [3], in series [4] and in series [5] was above 64 µM each time. Besides, in series [6], the hemolysis at 0.75 h, 100 µM came out at 0.33%.
Consider `C[N+](C)(C)CCCC[C@H](N)C(=O)N[C@@H](Cc1ccc(-c2ccccc2)cc1)C(=O)N[C@@H](CCCNC(=N)N)C(=O)NCCc1ccccc1` (H-[Lys(Me3)]-[Bip]-Arg-NHPhenethyl), for which the MIC in series [1], in series [2], in series [3], in series [4] and in series [5] was above 64 µM each time.
For POLYMYXIN B, the MIC in series [1] was 0.0625 µM; in series [2] it was above 64 µM.
For `COc1c(Br)cc(C[C@H](NC(=O)[C@@H](N)CCCNC(=N)N)C(=O)N[C@@H](CCCNC(=N)N)C(=O)NCCc2c[nH]c3cc(Br)ccc23)cc1Br`, the minimal inhibitory concentration (MIC) in series [1], in series [2], in series [3], in series [4] and in series [5] was above 64 µM throughout.
The term IC50 denotes the concentration at which inhibition is half-maximal. Consider `COc1ccc(-c2ccc(C[C@H](NC(=O)[C@@H](N)CCCNC(=N)N)C(=O)N[C@@H](CCCNC(=N)N)C(=O)NCCc3ccccc3)cc2)cc1`, for which the MIC in series [1] was above 64 µM; in series [2], 32 µM; in series [3] it was 2 µM; in series [4], 2 µM; in series [5], above 64 µM. Also, the hemolysis at 0.75 h, 100 µM in series [6] amounted to 0.4%. Also, the IC50 at 24 h in series [7] is above 87.5 µM.
Regarding `COc1c(Br)cc(-c2ccc(C[C@H](NC(=O)[C@@H](N)CCCNC(=N)N)C(=O)N[C@@H](CCCNC(=N)N)C(=O)NCCc3ccccc3)cc2)cc1Br`, the minimal inhibitory concentration (MIC) in series [1] is 16 µM; in series [2], 8 µM; in series [3] it was 4 µM; in series [4], 4 µM; in series [5], 16 µM. Moreover, the hemolysis at 0.75 h, 100 µM in series [6] stood at 1.38%. In addition, in series [7], the IC50 at 24 h is above 87.5 µM.
Take `COc1ccc(CCNC(=O)[C@H](CCCNC(=N)N)NC(=O)[C@H](Cc2ccc(-c3ccc(OC)c(Br)c3)cc2)NC(=O)[C@@H](N)CCCNC(=N)N)cc1Br`: the MIC in series [1] is above 64 µM; in series [2], above 64 µM; in series [3], 32 µM; in series [4], 4 µM; in series [5], above 64 µM. In addition, the hemolysis at 0.75 h, 100 µM in series [6] was 0.29%.
Regarding `C[N+](C)(C)CCCCC[C@H](N)C(=O)N[C@@H](Cc1ccc(-c2ccccc2)cc1)C(=O)N[C@@H](CCCNC(=N)N)C(=O)NCCc1ccccc1`, the minimum inhibitory concentration (MIC) in series [1], in series [2], in series [3], in series [4] and in series [5] was above 64 µM throughout.
As to `N=C(N)NCCC[C@H](NC(=O)[C@H](Cc1ccc(-c2cc(Br)c(O)c(Br)c2)cc1)NC(=O)[C@@H](N)CCCNC(=N)N)C(=O)NCCc1cc(Br)c(O)c(Br)c1`, the minimum inhibitory concentration (MIC) in series [1] was above 64 µM; in series [2] it was above 64 µM; in series [3], above 64 µM; in series [4], 64 µM; in series [5], at least 64 µM.
`COc1c(Br)cc(CCNC(=O)[C@H](CCCNC(=N)N)NC(=O)[C@H](Cc2c[nH]c3cc(Br)ccc23)NC(=O)[C@@H](N)CCCNC(=N)N)cc1Br`: the MIC in series [1] amounted to 16 µM; in series [2] it was 8 µM; in series [3] it was 2 µM; in series [4], 2 µM; in series [5], 16 µM. In addition, in series [6], the hemolysis at 0.75 h, 100 µM turned out to be 1.19%. Also, in series [7], the IC50 at 24 h is above 87.5 µM.
By EC50 is commonly meant the concentration giving half of the maximal effect. In the case of `CC(C)(C)c1cc(C(C)(C)C)c2[nH]c(C(C)(C)C)c(C[C@H](NC(=O)[C@@H](N)CCCNC(=N)N)C(=O)N[C@@H](CCCNC(=N)N)C(=O)NCCc3ccccc3)c2c1` [LTX-109], the MIC was 2 µM in series [1]; 2 µM in series [2]; 4 µM in series [3]; 2 µM in series [4]; 8 µM in series [5]. In series [6], the hemolysis at 0.75 h, 100 µM is 4.23%. Moreover, the concentration for a half-maximal effect (EC50) at 45 min in series [8] is 222 µM. In addition, the concentration for half-maximal inhibition (IC50) at 24 h in series [7] is 46.6 µM.
Regarding `C[N+](C)(C)CCCC[C@H](NC(=O)[C@H](Cc1ccc(-c2ccccc2)cc1)NC(=O)[C@@H](N)CCCC[N+](C)(C)C)C(=O)NCCc1ccccc1` (H-[Lys(Me3)]-[Bip]-[Lys(Me3)]-NHPhenethyl), the minimum inhibitory concentration (MIC) in series [1] was above 64 µM; in series [2], above 64 µM; in series [3] it was above 64 µM; in series [4] it was 64 µM; in series [5], above 64 µM.
For the molecule `COc1c(Br)cc(CCNC(=O)[C@H](CCCNC(=N)N)NC(=O)[C@H](Cc2ccc(-c3cc(Br)c(OC)c(Br)c3)cc2)NC(=O)[C@@H](N)CCCNC(=N)N)cc1Br`, the MIC in series [1] is 8 µM; in series [2] it was 4 µM; in series [3], 4 µM; in series [4], 4 µM; in series [5], 16 µM. Further, in series [6], the hemolysis at 0.75 h, 100 µM came out at 1.62%. Moreover, the IC50 at 24 h in series [7] was above 87.5 µM.
For the molecule `CC1(C)S[C@@H]2[C@H](NC(=O)[C@H](N)c3ccc(O)cc3)C(=O)N2[C@H]1C(=O)O` [AMOXICILLIN], the minimal inhibitory concentration (MIC) was 16 µM in series [1] and 4 µM in series [2].
Take `C[C@@H]1[C@H](O)[C@@H](C)/C=C/C=C/C=C/C=C/C=C/C=C/C=C/[C@H](O[C@@H]2O[C@H](C)[C@@H](O)[C@H](N)[C@@H]2O)C[C@@H]2O[C@](O)(C[C@@H](O)C[C@@H](O)[C@H](O)CC[C@@H](O)C[C@@H](O)CC(=O)O[C@H]1C)C[C@H](O)[C@H]2C(=O)O` [AMPHOTERICIN B]: the MIC in series [3] stood at 1 µM; in series [4] it was 2 µM; in series [5], 4 µM.
Regarding `N=C(N)NCCC[C@H](NC(=O)[C@@H](Cc1c[nH]c2cc(Br)ccc12)NC(=O)[C@@H](N)CCCNC(=N)N)C(=O)NCCc1ccccc1`, the minimal inhibitory concentration (MIC) in series [1] was above 64 µM; in series [2] it was above 64 µM; in series [3] it was above 64 µM; in series [4], 16 µM; in series [5], above 64 µM. Also, in series [6], the hemolysis at 0.75 h, 100 µM worked out at 0.27%.
Take `COc1c(Br)cc(CCNC(=O)[C@H](CCCNC(=N)N)NC(=O)[C@H](Cc2c[nH]c3ccccc23)NC(=O)[C@@H](N)CCCNC(=N)N)cc1Br`: the MIC is above 64 µM in series [1]; 64 µM in series [2]; 8 µM in series [3]; 8 µM in series [4]; 64 µM in series [5]. Also, the hemolysis at 0.75 h, 100 µM in series [6] was 0.35%.
As for `C[N+](C)(C)CCCC[C@H](NC(=O)[C@H](Cc1ccc(-c2ccccc2)cc1)NC(=O)[C@@H](N)CCCNC(=N)N)C(=O)NCCc1ccccc1` (H-Arg-[Bip]-[Lys(Me3)]-NHPhenethyl), the MIC in series [1], in series [2], in series [3], in series [4] and in series [5] was above 64 µM each time.
With `N=C(N)NCCC[C@H](NC(=O)[C@H](Cc1c[nH]c2cc(Br)ccc12)NC(=O)[C@@H](N)CCCNC(=N)N)C(=O)NCCc1ccccc1`, the MIC in series [1] is above 64 µM; in series [2], above 64 µM; in series [3] it was 16 µM; in series [4] it was 8 µM; in series [5], above 64 µM. The hemolysis at 0.75 h, 100 µM in series [6] is 0.29%. Besides, in series [7], the 50% inhibitory concentration (IC50) at 24 h was above 87.5 µM.
Take `COc1c(Br)cc(C[C@H](NC(=O)[C@@H](N)CCCNC(=N)N)C(=O)N[C@@H](CCCNC(=N)N)C(=O)NCCc2ccccc2)cc1Br`: the MIC in series [1] is above 64 µM; in series [2] it was above 64 µM; in series [3], 16 µM; in series [4], 8 µM; in series [5] it was 64 µM. The hemolysis at 0.75 h, 100 µM in series [6] was determined as 0.34%.
